In brackets after ≈: the same amount, converted by molar mass. Activity calls are given as the source filed them. The rule behind the calls is not given here.
What was measured:
Rattus norvegicus = test: Antiinflammatory activity rat assessed as reduction of carrageenan-induced paw oedema at 100 mg/kg, po administered 30 mins before carrageenan challenge measured after 60 to 180 mins; format: functional, organism-based; set-up: dose 100 mg/kg
Summary of the method: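 Rats randomly assigned, 100 mg/kg orally as suspension in 1% carboxymethyl cellulose, 30 min before carrageenan injected into right hind paw. Paw thickness measured with vernier callipers at 60, 120 and 180 min. Diclofenac reference; mean ± SEM, n = 6, vs vehicle control.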

Mus musculus [1] = test: Analgesic activity Wistar albino mouse assessed as tail withdrawal latency time at 100 mg/kg, po administered by intragastric tube after 60 mins (reference value: 1.363 +/- 0.1297 sec); format: functional
Mus musculus [2] = test: Analgesic activity Wistar albino mouse assessed as tail withdrawal latency time at 100 mg/kg, po administered by intragastric tube after 120 mins (reference value: 1.363 +/- 0.1297 sec); format: functional
Mus musculus [3] = test: Analgesic activity Wistar albino mouse assessed as tail withdrawal latency time at 100 mg/kg, po administered by intragastric tube after 180 mins (reference value: 1.363 +/- 0.1297 sec); format: functional
[4] = system: Radical scavenging activity; test: Antioxidant activity of the compound assessed as DPPH radical scavenging activity at 200 ug/ml after 20 mins; format: functional
Summary of the method: (§1)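 Compound dissolved in methylene dichloride at the stated concentration, mixed with 4 mL 0.1 mM methanolic DPPH, held 20 min at ambient temperature; absorbance read at 517 nm. Scavenging % = (A_DPPH − A_test)/A_DPPH × 100. Triplicate; ascorbic acid positive control.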

[5] = system: Radical scavenging activity; test: Antioxidant activity of the compound assessed as DPPH radical scavenging activity at 400 ug/ml after 20 mins; format: functional; summary of the method: as §1
[6] = system: Radical scavenging activity; test: Antioxidant activity of the compound assessed as DPPH radical scavenging activity at 800 ug/ml after 20 mins; format: functional; summary of the method: as §1
Staphylococcus aureus [7] = test: Antibacterial activity against Staphylococcus aureus ATTC 25923 after 16 to 18 hrs by serial dilution method; format: functional
Summary of the method: (§2)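 Serial drug dilutions in Mueller-Hinton broth adjusted to pH 5.0 with phosphate buffer, inoculated with standardized bacterial suspension, incubated 16–18 h at 37 °C; MIC taken as lowest concentration without conspicuous growth.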

Staphylococcus aureus [8] = test: Antibacterial activity against Staphylococcus aureus ATTC 25923 at MIC after 3 to 4 days by disc diffusion method; format: functional
Summary of the method: (§3)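 Agar well diffusion: seeded agar plates dried 1 h at 37 °C, wells punched and filled with test compound at MIC level in DMSO; DMSO solvent control. Plates in triplicate, kept at 37 °C for 3–4 days; zone of inhibition read.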

Escherichia coli [9] = test: Antibacterial activity against Escherichia coli ATTC 25922 after 16 to 18 hrs by serial dilution method; format: functional; summary of the method: as §2
Escherichia coli [10] = test: Antibacterial activity against Escherichia coli ATTC 25922 at MIC after 3 to 4 days by disc diffusion method; format: functional; summary of the method: as §3
Pseudomonas aeruginosa [11] = test: Antibacterial activity against Pseudomonas aeruginosa ATTC 27853 after 16 to 18 hrs by serial dilution method; format: functional; summary of the method: as §2
Pseudomonas aeruginosa [12] = test: Antibacterial activity against Pseudomonas aeruginosa ATTC 27853 at MIC after 3 to 4 days by disc diffusion method; format: functional; summary of the method: as §3
Klebsiella pneumoniae [13] = test: Antibacterial activity against recultured Klebsiella pneumoniae after 16 to 18 hrs by serial dilution method; format: functional; summary of the method: as §2
Klebsiella pneumoniae [14] = test: Antibacterial activity against recultured Klebsiella pneumoniae at MIC after 3 to 4 days by disc diffusion method; format: functional; summary of the method: as §3
Talaromyces marneffei [15] = test: Antifungal activity against recultured Penicillium marneffei by serial plate dilution method; format: functional
Talaromyces marneffei [16] = test: Antifungal activity against recultured Penicillium marneffei at MIC after 3 to 4 days; format: functional
[17] = system: Trichophyton mentagrophytes; test: Antifungal activity against recultured Trichophyton mentagrophytes by serial plate dilution method; format: functional
[18] = system: Trichophyton mentagrophytes; test: Antifungal activity against recultured Trichophyton mentagrophytes at MIC after 3 to 4 days; format: functional
Aspergillus flavus [19] = test: Antifungal activity against Aspergillus flavus NCIM 524 by serial plate dilution method; format: functional
Aspergillus flavus [20] = test: Antifungal activity against Aspergillus flavus NCIM 524 at MIC after 3 to 4 days; format: functional
Aspergillus fumigatus [21] = test: Antifungal activity against Aspergillus fumigatus NCIM 902 by serial plate dilution method; format: functional
Aspergillus fumigatus [22] = test: Antifungal activity against Aspergillus fumigatus NCIM 902 at MIC after 3 to 4 days; format: functional

MIC (Staphylococcus aureus [7]) [µM] | MIC (Escherichia coli [9]) [µM] | MIC (Pseudomonas aeruginosa [11]) [µM] | MIC (Klebsiella pneumoniae [13]) [µM] | MIC (Talaromyces marneffei [15]) [µM] | MIC [17] [µM] | MIC (Aspergillus flavus [19]) [µM] | Compound | Activity (Rattus norvegicus) | Time (Mus musculus [1]) [s] | Time (Mus musculus [2]) [s] | Time (Mus musculus [3]) [s] | inhibition [4] [%] | inhibition [5] [%] | inhibition [6] [%] | diameter of the inhibition zone (DIZ) (Staphylococcus aureus [8]) [mm] | diameter of the inhibition zone (DIZ) (Escherichia coli [10]) [mm] | diameter of the inhibition zone (DIZ) (Pseudomonas aeruginosa [12]) [mm] | diameter of the inhibition zone (DIZ) (Klebsiella pneumoniae [14]) [mm] | diameter of the inhibition zone (DIZ) (Talaromyces marneffei [16]) [mm] | diameter of the inhibition zone (DIZ) [18] [mm] | other results
29.5 (≈ 12.5 µg/mL) | 14.8 (≈ 6.25 µg/mL) | 14.8 (≈ 6.25 µg/mL) | 14.8 (≈ 6.25 µg/mL) | 16.1 (≈ 6.8 µg/mL) | 16.1 (≈ 6.8 µg/mL) | 16.1 (≈ 6.8 µg/mL) | COc1ccc(Br)c(-c2nnc3n2NC(c2ccc(Cl)cc2)S3)c1 (stereo unspecified) | Active | 3.675 | 3.563 | 2.425 | 42.3 | 48.1 | 63.4 | 11 | 16 | 16 | 16 | 11 | 16 | diameter of the inhibition zone (DIZ) (Aspergillus flavus [20]): 16 mm; MIC (Aspergillus fumigatus [21]): 16.1 µM (≈ 6.8 µg/mL); diameter of the inhibition zone (DIZ) (Aspergillus fumigatus [22]): 16 mm
41.5 (≈ 12.5 µg/mL) | 20.8 (≈ 6.25 µg/mL) | 41.5 (≈ 12.5 µg/mL) | 20.8 (≈ 6.25 µg/mL) | 20.8 (≈ 6.25 µg/mL) | 20.8 (≈ 6.25 µg/mL) | 20.8 (≈ 6.25 µg/mL) | COc1ccc(Br)c(-c2n[nH]c(=S)n2N)c1 | Active | 3.463 | 3.388 | 2.338 | 52.7 | 56.8 | 67.5 | 11 | 16 | 11 | 16 | 16 | 16 | diameter of the inhibition zone (DIZ) (Aspergillus flavus [20]): 16 mm; MIC (Aspergillus fumigatus [21]): 20.8 µM (≈ 6.25 µg/mL); diameter of the inhibition zone (DIZ) (Aspergillus fumigatus [22]): 16 mm

Reference: ChEMBL document CHEMBL1955832, “Facile synthesis, characterization and pharmacological activities of 3,6-disubstituted 1,2,4-triazolo[3,4-b][1,3,4]thiadiazoles and 5,6-dihydro-3,6-disubstituted-1,2,4-triazolo[3,4-b][1,3,4]thiadiazoles” (2012)
